According to ChEMBL document CHEMBL1149773, “Synthesis, determination of the lipophilicity, anticancer and antimicrobial properties of some fused 1,2,4-triazole derivatives” (Eur J Med Chem, 2008):
Converted amounts (≈) assume the structure as drawn. Blank lines part the entries; values can stand above or below the molecule they belong to. The source made the active and inactive calls. No cut-off for these calls is given here.

Key:
[1] = Lipophilicity, log kw in dioxane aqueous system at pH 3.5; assay type: physicochemical; settings: buffer
In short: (§1)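 RP-HPLC on an octadecyl silica column (150 × 4.6 mm, 5 µm) at 22 ± 1 °C, flow 1.0 mL min⁻¹, UV detection at 254 nm. Mobile phase was methanol, acetonitrile or dioxane with water and 0.01 M phosphate buffer pH 3.5 containing 0.05 M DEA. log k_W was extrapolated to pure water by regression.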

LS180 [2] = assay: Induction of DNA damage in human LS180 cells at 29.3 uM; assay type: functional, cell-based
In short: (§2)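 Cells were treated at 29.3 µM (10 µg mL⁻¹) and washed twice with PBS. DNA was isolated with lysis buffer plus proteinase K, or cells were lysed as agarose plugs. Samples ran on 1% agarose with propidium iodide at 120 V for 1.5 h at room temperature […]. Experiments were repeated three times. The comet assay was also run on T47D.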

LS180 [3] = assay: Effect on superoxide dismutase gene expression in human LS180 cells at 29.3 uM; assay type: functional, cell-based
In short: (§3)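 LS180 and T47D cells were incubated at 29.3 µM (10 µg mL⁻¹). SOD gene expression was visualised by electrophoresis on 1% agarose gel against an untreated control.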

T47D [4] = assay: Effect on superoxide dismutase gene expression in human T47D cells at 29.3 uM; assay type: functional, cell-based; in short: as §3
Vero = assay: Induction of DNA damage in african green monkey Vero cells at 29.3 uM; assay type: cell-based; settings: chlorocebus sabaeus; in short: as §2
SiHa [5] = assay: Induction of DNA damage in human SiHa cells at 29.3 uM; assay type: functional, cell-based; in short: as §2
T47D [6] = assay: Induction of DNA damage in human T47D cells at 29.3 uM; assay type: functional, cell-based; in short: as §2
[7] = Lipophilicity, log kw in acetonitrile aqueous system at pH 3.5; assay type: physicochemical; in short: as §1
[8] = Lipophilicity, log kw in methanol aqueous system at pH 3.5; assay type: physicochemical; in short: as §1
[9] = Growth inhibition of human skin fibroblast at 29.3 uM; assay type: cell-based; settings: human skin fibroblasts, read-out: GI
In short: (§4)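 Vero, LS180, SiHa, T47D or primary HSF cells were seeded at 10^4 cells per mL and preincubated in microtiter plates. Compounds were added at 10 or 50 µg mL⁻¹ (printed µM equivalents depend on the compound) and incubated 72 h. End-point was BrdU labelling read spectrophotometrically on an ELISA reader. Growth inhibition is % versus untreated controls; triplicates.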

[10] = Growth inhibition of human skin fibroblast at 146.7 uM; assay type: cell-based; settings: human skin fibroblasts, read-out: GI; in short: as §4
[11] = Growth inhibition of african green monkey Vero cells at 29.3 uM; assay type: cell-based; settings: chlorocebus sabaeus, read-out: GI; in short: as §4
[12] = Growth inhibition of african green monkey Vero cells at 146.7 uM; assay type: cell-based; settings: chlorocebus sabaeus, read-out: GI; in short: as §4
[13] = Growth inhibition of human LS180 cells at 29.3 uM; assay type: functional; settings: read-out: GI; in short: as §4
[14] = Growth inhibition of human LS180 cells at 146.7 uM; assay type: functional; settings: read-out: GI; in short: as §4
SiHa [15] = assay: Growth inhibition of human SiHa cells at 29.3 uM; assay type: functional; settings: read-out: GI; in short: as §4
SiHa [16] = assay: Growth inhibition of human SiHa cells at 146.7 uM; assay type: functional; settings: read-out: GI; in short: as §4
T47D [17] = assay: Growth inhibition of human T47D cells at 29.3 uM; assay type: functional; settings: read-out: GI; in short: as §4
T47D [18] = assay: Growth inhibition of human T47D cells at 146.7 uM; assay type: functional; settings: read-out: GI; in short: as §4
[19] = Antiproliferative activity against human skin fibroblast assessed as cell viability at 1 uM by MTT assay; assay type: cell-based; settings: human skin fibroblasts, read-out: Activity
In short: (§5)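 Log-phase cells, kept in supplemented RPMI 1640 (HSF in DMEM/10% FBS) at 37 °C, 5% CO2, were exposed 24 h to 1, 50 or 100 µM compound from DMSO. They were washed, given 0.5 mg/mL MTT in HEPES buffer pH 7.4 for 45 min at 37 °C, and formazan was dissolved in DMSO and read at 570 nm. Values are % viability versus control from three independent measurements.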

[20] = Antiproliferative activity against human skin fibroblast assessed as cell viability at 50 uM by MTT assay; assay type: cell-based; settings: human skin fibroblasts, read-out: Activity
In short: (§6)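 MTT viability assay on primary human skin fibroblasts grown in DMEM with 10% FBS and penicillin/streptomycin. Compounds were dissolved in DMSO and given at 1, 50 or 100 µM for 24 h. Cells were washed in HEPES-buffered medium (pH 7.4) and then given MTT 0.5 mg mL⁻¹ for 45 min at 37 °C. Formazan was dissolved in DMSO and read at 570 nm. Viability is % of control; three independent measurements.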

[21] = Antiproliferative activity against human skin fibroblast assessed as cell viability at 100 uM by MTT assay; assay type: cell-based; settings: human skin fibroblasts, read-out: Activity; in short: as §6
[22] = Antiproliferative activity against human RPMI cells assessed as cell viability at 1 uM by MTT assay; assay type: functional; settings: read-out: Activity; in short: as §5
[23] = Antiproliferative activity against human RPMI cells assessed as cell viability at 50 uM by MTT assay; assay type: functional; settings: read-out: Activity; in short: as §5
[24] = Antiproliferative activity against human RPMI cells assessed as cell viability at 100 uM by MTT assay; assay type: functional; settings: read-out: Activity; in short: as §5
HeLa [25] = assay: Antiproliferative activity against human HeLa cells assessed as cell viability at 1 uM by MTT assay; assay type: functional; settings: read-out: Activity; in short: as §5
HeLa [26] = assay: Antiproliferative activity against human HeLa cells assessed as cell viability at 50 uM by MTT assay; assay type: functional; settings: read-out: Activity; in short: as §5
HeLa [27] = assay: Antiproliferative activity against human HeLa cells assessed as cell viability at 100 uM by MTT assay; assay type: functional; settings: read-out: Activity; in short: as §5
Pseudomonas aeruginosa [28] = assay: Antimicrobial activity against Pseudomonas aeruginosa ATCC 27853 at 572.4 uM by disc-diffusion method; assay type: functional; settings: read-out: IZ
In short: (§7)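 Kirby–Bauer disc diffusion: 5 mm paper discs soaked in compound solution in DMSO (100 or 200 µg/mL; reference drugs 200 µg/mL) and laid on inoculated Mueller-Hinton agar (bacteria) or Sabouraud agar (C. albicans, Aspergillus). DMSO discs were the control. Plates ran 24 h at 35 °C. Inhibition zone diameter was scored 0–10 mm R, 11–16 mm I, 17–25 mm S; triplicate.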

Proteus vulgaris = assay: Antimicrobial activity against Proteus vulgaris at 572.4 uM by disc-diffusion method; assay type: functional; settings: read-out: IZ; in short: as §7
Klebsiella pneumoniae = assay: Antimicrobial activity against Klebsiella pneumoniae at 572.4 uM by disc-diffusion method; assay type: functional; settings: read-out: IZ; in short: as §7
Klebsiella aerogenes = assay: Antimicrobial activity against Enterobacter aerogenes at 572.4 uM by disc-diffusion method; assay type: functional; settings: read-out: IZ; in short: as §7
Staphylococcus aureus [29] = assay: Antimicrobial activity against Staphylococcus aureus ATCC 25923 at 572.4 uM by disc-diffusion method; assay type: functional; settings: read-out: IZ
In short: (§8)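 Kirby–Bauer disc diffusion on Mueller-Hinton medium. Sterile 5 mm paper discs are impregnated with agent dissolved in DMSO and placed on inoculated agar. DMSO discs serve as solvent control. Plates are incubated 24 h at 35 °C. Inhibition zone diameter is scored as 0–10 mm resistant, 11–16 mm intermediate, or 17–25 mm susceptible. Each assay is run three times.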

[30] = system: Staphylococcus epidermidis; assay: Antimicrobial activity against Staphylococcus epidermidis at 572.4 uM by disc-diffusion method; assay type: functional; settings: read-out: IZ; in short: as §7
Streptococcus pyogenes = assay: Antimicrobial activity against Streptococcus pyogenes at 572.4 uM by disc-diffusion method; assay type: functional; settings: read-out: IZ; in short: as §8
Streptococcus agalactiae = assay: Antimicrobial activity against Streptococcus agalactiae at 572.4 uM by disc-diffusion method; assay type: functional; settings: read-out: IZ; in short: as §8
Candida albicans = assay: Antimicrobial activity against Candida albicans ATCC 10231 at 572.4 uM by disc-diffusion method; assay type: functional; settings: read-out: IZ; in short: as §7
Aspergillus sp. = assay: Antimicrobial activity against Aspergillus sp. at 572.4 uM by disc-diffusion method; assay type: functional; settings: read-out: IZ; in short: as §7
Staphylococcus aureus [31] = assay: Antimicrobial activity against Staphylococcus aureus ATCC 25923 after 24 hrs by microdilution assay; assay type: functional; settings: ATCC 25923, 24 h
Pseudomonas aeruginosa [32] = assay: Antimicrobial activity against Pseudomonas aeruginosa ATCC 27853 after 24 hrs by microdilution assay; assay type: functional; settings: ATCC 27853, 24 h
Escherichia coli = assay: microbe, parasite or virus in culture; settings: ATCC 25922, read-out: IZ

logKw [1]: 1.17
logKw [7]: 1.36
logKw [8]: 1.62
Structure (SMILES): Cc1cc(Cl)ccc1OCc1nnc2n1CCN2c1ccccc1
Activity (LS180 [2]): Active
Activity (LS180 [3]): Active
Activity (T47D [4]): Active
Activity (Vero): Active
Activity (SiHa [5]): Active
Activity (T47D [6]): Active
inhibition at 29.3 µM [9]: 4%
inhibition at 146.7 µM [10]: 8%
inhibition at 29.3 µM [11]: 20%
inhibition at 146.7 µM [12]: 20%
inhibition of growth at 29.3 µM [13]: 35%
inhibition of growth at 146.7 µM [14]: 39%
inhibition of growth at 29.3 µM (SiHa [15]): 30%
inhibition of growth at 146.7 µM (SiHa [16]): 30%
inhibition of growth at 29.3 µM (T47D [17]): 25%
inhibition of growth at 146.7 µM (T47D [18]): 40%
viability at 1 µM [19]: 79.2%
viability at 50 µM [20]: 76.8%
viability at 100 µM [21]: 72.5%
viability at 1 µM [22]: 112%
viability at 50 µM [23]: 114%
viability at 100 µM [24]: 108%
viability at 1 µM (HeLa [25]): 65.6%
viability at 50 µM (HeLa [26]): 75.1%
viability at 100 µM (HeLa [27]): 75.9%

MIC (Staphylococcus aureus [31]): 35.8 µM (≈ 12.5 µg/mL)
MIC (Pseudomonas aeruginosa [32]): > 358 µM
Structure (SMILES): CC1(C)S[C@@H]2[C@H](NC(=O)[C@H](N)c3ccccc3)C(=O)N2[C@H]1C(=O)O [AMPICILLIN]
zone of inhibition at 572.4 µM (Pseudomonas aeruginosa [28]): 11 mm
zone of inhibition at 572.4 µM (Proteus vulgaris): 0 mm
zone of inhibition at 572.4 µM (Klebsiella pneumoniae): 0 mm
zone of inhibition at 572.4 µM (Klebsiella aerogenes): 0 mm
zone of inhibition at 572.4 µM (Staphylococcus aureus [29]): 17 mm
zone of inhibition at 572.4 µM [30]: 11 mm
zone of inhibition at 572.4 µM (Streptococcus pyogenes): 17 mm
zone of inhibition at 572.4 µM (Streptococcus agalactiae): 17 mm
zone of inhibition at 572.4 µM (Candida albicans): 0 mm
zone of inhibition at 572.4 µM (Aspergillus sp.): 0 mm
zone of inhibition at 572.4 µM (Escherichia coli): 17 mm
